Measurements: ChEMBL document CHEMBL5108039, “Piperazine tethered bergenin heterocyclic hybrids: design, synthesis, anticancer activity, and molecular docking studies” (RSC Med Chem, 2022)
Active and inactive are the calls of the source. No cut-off for these calls is given here.

Tests used:
SCC-9 [1] = assay: Cell cycle arrest in human SCC-9 cells assessed as accumulation at S phase at 16.2 uM incubated for 24 hrs by flow cytometry (reference value: 14.4 %); format: functional
CAL-27 [2] = assay: Cell cycle arrest in human CAL-27 cells assessed as accumulation at S phase at 32 uM incubated for 24 hrs by flow cytometry (reference value: 3.6 %); format: functional
SCC-9 [3] = assay: Induction of apoptosis in human SCC-9 cells assessed as downregulation of vimentin gene expression at 16 uM by qRT-PCR analysis; format: functional, cell-based
SCC-9 [4] = assay: Induction of apoptosis in human SCC-9 cells assessed as late apoptotic cells at 16.2 uM incubated for 24 hrs by Annexin V-FITC/PI staining based flow cytometric analysis (reference value: 1.4 %); format: functional
CAL-27 [5] = assay: Induction of apoptosis in human CAL-27 cells assessed as live cells at 32 uM incubated for 24 hrs by Annexin V-FITC/PI staining based flow cytometric analysis (reference value: 99.8 %); format: functional
Method in brief: (§1)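 CAL27 cells were treated with vehicle, doxorubicin or test compounds at 10–63 μM, and apoptosis was assessed by annexin V–FITC/PI staining with flow cytometry. Cells were scored as live, early apoptotic, late apoptotic or necrotic. The vehicle was DMSO (0.01%).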

CAL-27 [6] = assay: Induction of apoptosis in human CAL-27 cells assessed as live cells at 16 uM incubated for 24 hrs by Annexin V-FITC/PI staining based flow cytometric analysis (reference value: 99.8 %); format: functional; method in brief: as §1
CAL-27 [7] = assay: Induction of apoptosis in human CAL-27 cells assessed as late apoptotic cells at 32 uM incubated for 24 hrs by Annexin V-FITC/PI staining based flow cytometric analysis (reference value: 0.1 %); format: functional; method in brief: as §1
CAL-27 [8] = assay: Induction of apoptosis in human CAL-27 cells assessed as downregulation of Oct-4 gene expression at 16 uM by qRT-PCR analysis; format: functional, cell-based
Method in brief: (§2)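 CAL27 cells were treated with test compounds at several concentrations. Relative expression of vimentin, E-cad, Nanog, Oct-4, Bax and BcL-2 was measured by qRT-PCR against vehicle-treated control cells.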

SCC-9 [9] = assay: Induction of apoptosis in human SCC-9 cells assessed as necrotic cells at 32.4 uM incubated for 24 hrs by Annexin V-FITC/PI staining based flow cytometric analysis (reference value: 0.1 %); format: functional
SCC-9 [10] = assay: Cell cycle arrest in human SCC-9 cells assessed as accumulation at G2/M phase at 16.2 uM incubated for 24 hrs by flow cytometry (reference value: 14.2 %); format: functional
SCC-9 [11] = assay: Induction of apoptosis in human SCC-9 cells assessed as downregulation of vimentin gene expression at 32 uM by qRT-PCR analysis; format: functional, cell-based
MCF7 = assay: Cytotoxicity against human MCF7 cells assessed as cell growth inhibition; format: functional, cell-based
Method in brief: (§3)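 Compounds were dissolved in sterile DMSO as 10 mg ml−1 stocks and tested for in vitro growth inhibition of human cancer cell lines. Doxorubicin was the standard drug and DMSO (0.01%) the vehicle control. IC50 values are reported as means.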

SCC-9 [12] = assay: Induction of apoptosis in human SCC-9 cells assessed as necrotic cells at 16.2 uM incubated for 24 hrs by Annexin V-FITC/PI staining based flow cytometric analysis (reference value: 0.1 %); format: functional
SCC-9 [13] = assay: Cell cycle arrest in human SCC-9 cells assessed as accumulation at G0/G1 phase at 32.4 uM incubated for 24 hrs by flow cytometry (reference value: 70.8 %); format: functional
[14] = Cytotoxicity against human BEAS-2B cells assessed as cell growth inhibition; format: toxicity, cell-based
Method in brief: (§4)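 Compounds were dissolved in sterile DMSO as 10 mg ml−1 stocks and tested in vitro for cytotoxicity in a cell-line panel, with DMSO (0.01%) as vehicle control and doxorubicin as standard. Mean IC50 values were reported, and the normal lung epithelial cells were tested up to 100 μM.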

SCC-9 [15] = assay: Induction of apoptosis in human SCC-9 cells assessed as late apoptotic cells at 32.4 uM incubated for 24 hrs by Annexin V-FITC/PI staining based flow cytometric analysis (reference value: 1.4 %); format: functional
SCC-9 [16] = assay: Induction of apoptosis in human SCC-9 cells assessed as downregulation of Oct-4 gene expression at 16 uM by qRT-PCR analysis; format: functional, cell-based
CAL-27 [17] = assay: Cytotoxicity against human CAL-27 cells assessed as cell growth inhibition; format: functional, cell-based; method in brief: as §3
SCC-9 [18] = assay: Induction of apoptosis in human SCC-9 cells assessed as live cells at 16.2 uM incubated for 24 hrs by Annexin V-FITC/PI staining based flow cytometric analysis (reference value: 95.7 %); format: functional
CAL-27 [19] = assay: Induction of apoptosis in human CAL-27 cells assessed as upregulation of E-cad gene expression at 32 uM by qRT-PCR analysis; format: functional, cell-based
Method in brief: (§5)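 CAL27 cells were treated with test agents at different concentrations. Relative mRNA levels of vimentin, E-cad, Nanog, Oct-4, Bax and Bcl-2 were then quantified by qRT-PCR as apoptosis, EMT and stemness markers.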

A549 = assay: Cytotoxicity against human A549 cells assessed as cell growth inhibition; format: functional, cell-based; method in brief: as §4
SCC-9 [20] = assay: Induction of apoptosis in human SCC-9 cells assessed as downregulation of BcL-2 gene expression at 32 uM by qRT-PCR analysis; format: functional, cell-based
SCC-9 [21] = assay: Induction of apoptosis in human SCC-9 cells assessed as upregulation of E-cad gene expression at 16 uM by qRT-PCR analysis; format: functional, cell-based
CAL-27 [22] = assay: Induction of apoptosis in human CAL-27 cells assessed as downregulation of BcL-2 gene expression at 32 uM by qRT-PCR analysis; format: functional, cell-based; method in brief: as §2
CAL-27 [23] = assay: Induction of apoptosis in human CAL-27 cells assessed as downregulation of vimentin gene expression at 32 uM by qRT-PCR analysis; format: functional, cell-based; method in brief: as §2
SCC-9 [24] = assay: Induction of apoptosis in human SCC-9 cells assessed as downregulation of Oct-4 gene expression at 32 uM by qRT-PCR analysis; format: functional, cell-based
CAL-27 [25] = assay: Induction of apoptosis in human CAL-27 cells assessed as upregulation of Bax gene expression at 32 uM by qRT-PCR analysis; format: functional, cell-based; method in brief: as §5
SCC-9 [26] = assay: Induction of apoptosis in human SCC-9 cells assessed as downregulation of Nanog gene expression at 16 uM by qRT-PCR analysis; format: functional, cell-based
CAL-27 [27] = assay: Induction of apoptosis in human CAL-27 cells assessed as late apoptotic cells at 16 uM incubated for 24 hrs by Annexin V-FITC/PI staining based flow cytometric analysis (reference value: 0.1 %); format: functional; method in brief: as §1
CAL-27 [28] = assay: Induction of apoptosis in human CAL-27 cells assessed as downregulation of vimentin gene expression at 16 uM by qRT-PCR analysis; format: functional, cell-based; method in brief: as §2
CAL-27 [29] = assay: Induction of apoptosis in human CAL-27 cells assessed as downregulation of Nanog gene expression at 16 uM by qRT-PCR analysis; format: functional, cell-based; method in brief: as §2
SCC-9 [30] = assay: Induction of apoptosis in human SCC-9 cells assessed as upregulation of Bax gene expression at 16 uM by qRT-PCR analysis; format: functional, cell-based
CAL-27 [31] = assay: Cell cycle arrest in human CAL-27 cells assessed as accumulation at G2/M phase at 32 uM incubated for 24 hrs by flow cytometry (reference value: 11.9 %); format: functional

COc1ccc(-c2csc(NC(=O)CN3CCN(Cc4c(O)c(OC)c(O)c5c4C(=O)OC4C5O[C@H](CO)[C@@H](O)[C@@H]4O)CC3)n2)cc1 (stereo partly drawn)
Activity (SCC-9 [1]): 16% | Activity (CAL-27 [2]): 3.1% | Activity (SCC-9 [3]): Active | Activity (SCC-9 [4]): 40.8% | Activity (CAL-27 [5]): 91% | Activity (CAL-27 [6]): 94.5% | Activity (CAL-27 [7]): 4.3% | Activity (CAL-27 [8]): Active | Activity (SCC-9 [9]): 33.8% | Activity (SCC-9 [10]): 10.6% | Activity (SCC-9 [11]): Active | IC50 (MCF7): > 100 µM | Activity (SCC-9 [12]): 9.2% | Activity (SCC-9 [13]): 77.6% | IC50 [14]: > 100 µM | Activity (SCC-9 [15]): 17.5% | Activity (SCC-9 [16]): Active | IC50 (CAL-27 [17]): 16 µM | Activity (SCC-9 [18]): 44.2% | Activity (CAL-27 [19]): Active | IC50 (A549): > 100 µM | Activity (SCC-9 [20]): Active | Activity (SCC-9 [21]): Active | Activity (CAL-27 [22]): Active | Activity (CAL-27 [23]): Active | Activity (SCC-9 [24]): Active | Activity (CAL-27 [25]): Active | Activity (SCC-9 [26]): Active | Activity (CAL-27 [27]): 2% | Activity (CAL-27 [28]): Active | Activity (CAL-27 [29]): Active | Activity (SCC-9 [30]): Active | Activity (CAL-27 [31]): 9.4%
